Assay results: ChEMBL document CHEMBL4808162, “Constraining the Side Chain of C-Terminal Amino Acids in Apelin-13 Greatly Increases Affinity, Modulates Signaling, and Improves the Pharmacokinetic Profile” (J Med Chem, 2021)
Activity calls are given as the source filed them. No cut-off for these calls is given here.

Experiments:
Apelin receptor [1] = target: T1, Apelin receptor (Homo sapiens, UniProt P35414); experiment: Agonist activity at human APJ receptor expressed in HEK293T cells co-expressing PDZ-Rho-Gef-RLucll and rGFP-CAAX assessed as induction of recruitment of Galpha12 to cell membrane using coelenterazine luciferase substrate incubated for 5 mins by BRET assay; type: functional, cell-based, HEK293
T1 sequence (P35414 whole entry): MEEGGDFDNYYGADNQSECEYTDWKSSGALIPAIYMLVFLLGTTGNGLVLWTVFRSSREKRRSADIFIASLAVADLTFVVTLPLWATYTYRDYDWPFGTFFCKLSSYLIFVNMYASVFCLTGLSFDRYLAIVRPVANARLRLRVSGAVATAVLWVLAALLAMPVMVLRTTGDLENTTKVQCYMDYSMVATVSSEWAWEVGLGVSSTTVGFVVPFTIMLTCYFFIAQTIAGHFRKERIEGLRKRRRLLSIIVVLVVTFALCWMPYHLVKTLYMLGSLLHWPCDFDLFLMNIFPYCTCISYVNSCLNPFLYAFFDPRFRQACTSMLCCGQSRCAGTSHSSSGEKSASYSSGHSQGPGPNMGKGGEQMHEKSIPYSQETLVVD

[2] = target: T2, Apelin receptor (Homo sapiens) (UniProt P35414); experiment: Agonist activity at human APJ receptor expressed in HEK293T cells co-expressing PDZ-Rho-Gef-RLucll and rGFP-CAAX assessed as induction of recruitment of Galpha12 to cell membrane using coelenterazine luciferase substrate incubated for 5 mins by BRET assay relative to control; type: functional, cell-based; settings: HEK293, filed as partial agonist
T2 sequence (whole entry): T1 sequence (P35414 whole entry)
Method in brief: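 HEK293T cells (35 000/well) transiently transfected with PEI 48 h before assay, carrying hAPJ, Gα12, Gβ1, Gγ1 and the ebBRET pair PDZ-RhoGEF-RLucII / rGFP-CAAX. Ligand stimulation for 5 min. Curves fitted as normalized variable-slope dose-response with Hill slope shared; eight experiments, each singly.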

Apelin receptor [3] = target: T1, Apelin receptor; experiment: Agonist activity at human APJ receptor expressed in HEK293 cells co-expressing Rlucll-beta-arrestin2 assessed as induction of beta-arrestin2 recruitment to receptor incubated for 30 mins by BRET assay; type: functional, cell-based
[4] = Stability in Sprague-Dawley rat plasma assessed as half life measured up to 24 hrs by UPLC-MS analysis; type: ADME, cell-free
Method in brief: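 Peptide (6 μL of 1 mM aqueous solution) incubated with 27 μL male Sprague-Dawley rat plasma at 37 °C. Time points 0, 1, 2, 4, 7, 24 h, or 0–120 min for labile peptides. Reaction quenched with acetonitrile-ethanol containing N,N-dimethylbenzamide internal standard, filtered, then UPLC-MS. t1/2 from one-phase exponential decay; at least three experiments.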

Rattus norvegicus [5] = experiment: Hypotensive effect in Sprague-Dawley rat assessed as drop in mean arterial blood pressure at 19.6 nmol/kg, iv bolus injection measured after 1 min; type: functional
Method in brief: (§1)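 Male Sprague-Dawley rats (250−300 g) under ketamine/xylazine (87/13 mg/kg i.m.) on a thermostatic pad. Mean arterial pressure recorded through a right carotid catheter. Saline vehicle bolus given, then 5 min later the peptide i.v. at 19.6 nmol/kg (n = 5) or 65 nmol/kg.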

Apelin receptor [6] = target: T1, Apelin receptor; experiment: Agonist activity at human APJ receptor expressed in HEK293T cells co-expressing Galphai1 RlucII assessed as dissociation of Galphai1 from Gbetta/gamma subunit measured using coelenterazine luciferase substrate incubated for 5 mins by BRET assay; type: functional, cell-based, HEK293
Rattus norvegicus [7] = experiment: Effect on mean arterial blood pressure in Sprague-Dawley rat at 65 nmol/kg, iv bolus injection measured after 1 min; type: functional, organism-based; method in brief: as §1
Apelin receptor [8] = target: T1, Apelin receptor; experiment: Displacement of [125I] [NIe75,Tyr77]Pyr-apelin-13 from YFP-tagged human APJ receptor expressed in HEK293 cells incubated for 1 hr by gamma counting analysis; type: cell-based
[9] = target: T2, Apelin receptor (Homo sapiens); experiment: Agonist activity at human APJ receptor expressed in HEK293 cells co-expressing Rlucll-beta-arrestin2 assessed as induction of beta-arrestin2 recruitment to receptor incubated for 30 mins by BRET assay relative to control; type: functional, cell-based
Method in brief: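 HEK293 cells transiently transfected with PEI, carrying hAPJ-GFP10 and RlucII-β-arrestin2. Cells replated at 50 000/well after 24 h, washed, and placed in HBSS. Ligand given at 10⁻⁵ to 10⁻¹¹ M for 30 min at room temperature. 5 μM coelenterazine 400A added, BRET² ratio GFP10/RlucII read. EC50 from dose-response fit; three experiments, each in triplicate.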

| EC50 (Apelin receptor [1]) | Emax [2] | EC50 (Apelin receptor [3]) | half-life [4] | EC50 (Apelin receptor [6]) | Ki (Apelin receptor [8]) | Emax [9] | SMILES | Activity (Rattus norvegicus [5]) | Activity (Rattus norvegicus [7]) |
| --- | --- | --- | --- | --- | --- | --- | --- | --- | --- |
| 4.4 nM | 46% | 30 nM | 54 min | 2.7 nM | – | – | CCCC[C@H](NC(=O)[C@@H]1CCCN1C(=O)CNC(=O)[C@H](CCCCN)NC(=O)[C@H](Cc1cnc[nH]1)NC(=O)[C@H](CO)NC(=O)[C@H](CC(C)C)NC(=O)[C@H](CCCNC(=N)N)NC(=O)[C@@H]1CCCN1C(=O)[C@H](CCCNC(=N)N)NC(=O)[C@@H]1CCC(=O)N1)C(=O)N1CCC[C@H]1C(=O)N[C@](C)(Cc1ccc(OCc2ccccc2)cc1)C(=O)O | 30 mmHg | – |
| 141 nM | – | 367 nM | – | 22 nM | 13 nM | 53% | CCCC[C@H](NC(=O)[C@@H]1CCCN1C(=O)CNC(=O)[C@H](CCCCN)NC(=O)[C@H](Cc1cnc[nH]1)NC(=O)[C@H](CO)NC(=O)[C@H](CC(C)C)NC(=O)[C@H](CCCNC(=N)N)NC(=O)[C@@H]1CCCN1C(=O)[C@H](CCCNC(=N)N)NC(=O)[C@@H]1CCC(=O)N1)C(=O)N1CCC[C@H]1C(=O)N[C@H](Cc1cc(C2CCCC2)c(OCc2ccccc2)c(C2CCCC2)c1)C(=O)O | – | inactive |
